Assay outcomes (PubChem)
A selection: hits, their analogues and other compounds. The true share with any hit is near 2.2%.
GPR7 antag = antagonists of human GPR7 (neuropeptides B/W receptor 1). GPR7-expressing cells, fluorescence antagonist assay. AID 1861. 1.1% of 290,000 active. P48145. inhibition, % at 4.4 µM; in the data active = inhibition above about 16%, passing the limit was not always enough;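 note: cells stimulated with the agonist NPW; 0% = agonist with vehicle and 100% = vehicle without agonist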
Target sequence (P48145 whole entry, looked up): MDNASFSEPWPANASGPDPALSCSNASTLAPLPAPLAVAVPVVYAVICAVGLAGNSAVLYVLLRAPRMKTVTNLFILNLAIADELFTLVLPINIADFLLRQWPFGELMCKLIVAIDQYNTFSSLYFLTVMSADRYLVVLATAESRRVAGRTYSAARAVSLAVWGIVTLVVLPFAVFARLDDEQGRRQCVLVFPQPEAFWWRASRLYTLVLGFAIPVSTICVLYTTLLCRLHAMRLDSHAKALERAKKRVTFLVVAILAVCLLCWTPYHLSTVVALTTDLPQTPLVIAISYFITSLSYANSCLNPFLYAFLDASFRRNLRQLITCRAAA
HCV NS3 hel inh = blocks Hepatitis C virus NS3 helicase unwinding; NS3 helicase DNA unwinding, Cy5 molecular beacon fluorescence; inhibition, % at 10.9 µM; 0.56% of 290,000 active;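 active = inhibition above the mean of all tested compounds plus 3 SD, set per campaign, cut at about 35% in these data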;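 note: 0% = DMSO wells and 100% = thioflavine S control wells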
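Compound dosing – single dose, 10.9 µM nominal final, DMSO 0.8% final · System – NS3 helicase fragment of HCV · Buffer or medium – MOPS pH 6.5, MgCl2, DTT, Tween20, BSA · Signal – Cy5 beacon fluorescence read at start and 1 h · Also added – annealed dual-labelled DNA beacon duplex, ATP-started · Schedule – 1 h at 25 °C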
GRK2 aptamer HTS = inhibitors of human GRK2 displacing RNA aptamer; AID 488847; bead flow cytometry, FAM-aptamer displacement from GRK2; inhibition of aptamer binding, % at 10 µM; P25098; 0.59% of 330,000 active;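 active = inhibition of aptamer binding above 40%, roughly 3 SD of noise, on plates passing a quality check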;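 note: median bead fluorescence of bound FAM aptamer so fluorescent compounds give negative values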
DAGLB inh = diacylglycerol lipase beta (human) inhibition; Q8NCG7; 0.059% of 340,000 active; inhibition, % at 5.17 µM; AID 504411; HEK293T DAGLB membrane lysate, EnzChek fluorogenic substrate; in the data active = inhibition above about 34%;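 note: 0% = enzyme with vehicle and 100% = wells lacking enzyme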
core dimer inh = HCV core protein dimerization inhibition. TR-FRET GST/Flag-core106 dimerization, 1536-well. inhibition, % at 5 µM. 0.33% of 300,000 active;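 active = inhibition above the mean of all tested compounds plus 3 SD, set per screening campaign, cut at about 45% in these data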
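Assay system: Tagged HCV core106 pair (GST and Flag) | Buffer or medium: KF-containing HEPES buffer, pH 7.45, DTT, CHAPS, BSA | Also added: Eu donor and XL665 acceptor anti-tag antibodies | Dosing: One concentration, 5 µM, in 0.5% DMSO | Timing: 4 h at 22.5 °C | Technique: TR-FRET 671 and 617 nm emission | Repeats: Singlicate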
FID counter = fluorescent intercalator displacement, NS3 helicase counter-screen; DNA fluorescent intercalator displacement, fluorescence; inhibition, % at 7.9 µM; 0.17% of 290,000 active; AID 1845; in the data active = inhibition above about 37%;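 note: 0% = vehicle and 100% = reference compound; higher means more ethidium bromide displaced from hairpin DNA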
* marks the source's active call; other numbers are inactive results; x = not tested or not shown.

SMILES	GPR7 antag	HCV NS3 hel inh	GRK2 aptamer HTS	DAGLB inh	core dimer inh	FID counter
NC(=O)COc1ccc(-n2cnnn2)cc1	-4	-16	0	-1	46*	1
Cc1ccc(-n2c(Cl)c(Cl)nc(Cl)c2=O)cc1	52*	-3	2	3	3	2
CCCCOc1ccc(Br)cc1CSC(=N)N	75*	-39	x	2	x	11
CC1CCN(C(=O)CN(c2ccccc2)S(=O)(=O)N(C)C)CC1	21*	0	0	-2	1	-12
C(C#CCCCCCCCCC[n+]1ccccc1)#CCCCCCCCCC[n+]1ccccc1	12	-66	0	2	-7	43*
COC(=O)C1=C(C)NC(C)=C(C(=O)OC)C1C(=O)OCC(=O)c1ccc(F)cc1	-8	-12	0	1	3	-8
COc1ccc(OCC(O)CNC2CCCC2)cc1 (stereo unspecified)	-18	6	0	1	x	-1
CCOc1cccc(=O)c2c(C)n(CC(=O)c3ccccc3)c(C)c12	1	27	1	3	37	-15
Cc1c(-c2ccc(Cl)cc2Cl)nc2ccccc2c1C(=O)NCCN1CCOCC1	-7	-5	0	-2	-1	-13
Cc1ccc(NC(=S)NCCN(C2CCCCC2)C2CCCC2)cc1C	21	-35	0	2	-2	32
CCCCc1ccc(C2C(C#N)=C(N)SC(N)=C2C#N)s1	6	30	0	x	59*	-2
CC/C(=N\Nc1ccccc1[N+](=O)[O-])c1ccc(O)cc1	-12	-9	2	x	-10	14
CCC(=O)NC(=S)Nc1ccc(NC(=O)c2ccc(Br)o2)cc1	18*	11	2	0	-5	-9
COc1ccccc1C(c1nnnn1CCc1ccccc1)N1CCN(c2ccccc2)CC1 (stereo unspecified)	23*	9	0	-1	-1	-2
Cc1ccc(OCc2cc(C(=O)N(C)CCc3nc4ccccc4[nH]3)no2)cc1C	-9	-11	x	-3	x	-14
C#CCOc1ccc(C2C3=C(CCCC3=O)N(CC(=O)O)C3=C2C(=O)CCC3)cc1Br	3	-3	12	2	1	-23
CCOc1cc2nc(-c3ccc(OC)c(OC)c3)nc(NCCCN3CCOCC3)c2cc1OC	-15	6	0	1	-1	43*
O=C(COc1ccccc1)Nc1ccc(-c2nnc(-c3ccco3)o2)cc1	-14	-1	0	0	52*	4
COc1cc(S(=O)(=O)N2CCCCC2)c(OC)cc1Br	-4	4	0	-1	-2	-15
COc1ccc(Br)cc1/C=c1\sc2nc(-c3ccco3)nn2c1=O	x	x	0	6	57*	x
O=C1Nc2ccccc2C12Nc1ccccc1-c1nc3ccccc3n12 (stereo unspecified)	21*	12	0	1	-4	-17
CC(C)COC(=O)COc1cc(Cl)c(Cl)cc1Cl	x	x	2	x	x	x
CCCOc1ccc(C(=O)Nc2ccc(S(=O)(=O)Nc3onc(C)c3C)cc2)cc1	-14	8	4	5	1	-32
O=C(Nc1ccccc1)C1Cc2ccccc2CN1C(=O)c1ccco1 (stereo unspecified)	5	3	0	2	59*	-4
O=C(COc1ccc2c3c(c(=O)oc2c1)CCC3)Nc1ccc(CCO)cc1	-12	7	1	0	1	-39
SMILES	GPR7 antag	HCV NS3 hel inh	GRK2 aptamer HTS	DAGLB inh	core dimer inh	FID counter
CC(C)CCNC(=O)C(=O)NCC1OCCCN1S(=O)(=O)c1cccs1 (stereo unspecified)	-5	-12	0	0	0	-18
COc1ccc2c(c1)OC[C@H]1[C@H]2N2C(=O)c3cc(OC)c(OC)cc3NC(=O)[C@@]2(C)[C@H]1c1ccccc1	x	x	0	0	46*	x
COc1ccc(S(=O)(=O)n2nc(-c3ccc(Cl)cc3)cc2N)cc1OC	18*	-13	0	-1	-2	-4
C1=C(CCNc2ncnc3c2[nH]c2ccccc23)CCCC1	41*	-45	0	-1	4	10
CCC(C(=O)NC1CCCC1)N(C(=O)Cn1nnc(-c2ccc(C)o2)n1)c1ccccc1OC (stereo unspecified)	-19	5	0	-2	5	-37
CCOC(=O)C1CCN(C(=O)Nc2ccc3nc(-c4ccco4)c(-c4ccco4)nc3c2)CC1	-13	6	38	5	72*	-24
Nc1cc2c(cc1Cl)-c1ccc(Cl)cc1C2=O	x	x	x	5	x	x
CC1(C)C(=O)Nc2ccccc2N1C(=O)CSc1nc(-c2ccccc2)cs1	-5	6	0	1	46*	-4
CCn1c(NN)nc2sc3c(c2c1=O)CCC3	8	19	1	-3	55*	-8
CCOc1ccc(/C=C/C2=Cc3c(sc(NC(=O)CSc4n[nH]c(N)n4)c3C#N)C(C)(C)C2)cc1	-5	17	0	-1	72*	-23
COc1cc(OC)cc(-c2oc(=O)c3cc(OC)c(OC)cc3c2C(F)(F)F)c1	x	x	0	-1	x	x
Cc1cc(N2Cc3ccccc3C2)ccc1C=O	-15	1	0	1	48*	-6
COc1ccc(CN(C)CC(O)COc2ccc(-c3ccccc3)cc2)cc1OC (stereo unspecified)	5	-65	0	-2	5	10
CC(=O)Nc1ccc(S(=O)(=O)N2CCN(Cc3cccc([N+](=O)[O-])c3)CC2)cc1	4	-13	0	x	0	6
O=C(O)C1=CC(=C(c2ccc(O)c(C(=O)O)c2)c2ccc(O)c(C(=O)O)c2)C=CC1=O	x	x	99*	x	77*	x
COc1cccc(NC(=O)CSc2c3c(nc4ccccc24)CCCC3)c1	10	-7	0	-6	6	-18
Cc1ccc(-n2c(N)c(C(=O)Nc3c(C)n(C)n(-c4ccccc4)c3=O)c3nc4ccccc4nc32)cc1C	20	72*	0	x	30	-30
O=S(=O)(Nc1ccc(-c2cn3c(n2)SCC3)cc1)c1cc(F)ccc1F	x	x	x	1	x	x
CCN(CC)C(=O)C1=C(C)N(Cc2ccc(F)cc2)C(=O)C(CC(=O)NCc2ccco2)C1 (stereo unspecified)	x	x	x	-1	x	x
Cc1cc(C)cc(NC(=S)/C(=C(\[O-])c2ccc(Cl)cc2Cl)[n+]2ccccc2)c1	16*	12	2	-2	7	-6
CCSc1ccccc1C(=O)Nc1ccc(S(=O)(=O)NC(C)=O)cc1	-8	11	0	-1	-1	-9
